# Data from ChEMBL document CHEMBL4689842, “EUbOPEN Chemogenomics Library wave 1” (2021).
# Test system: Fibroblast
# Experiment: Multiplex assay against human fibroblast
# Format: toxicity, cell-based
# How it was run: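 Cells were classed with CellPathfinder machine-learning gating, first as Hoechst high-intensity objects or normal cells, then (normal cells) as healthy, pyknosed or fragmented nuclei, and finally (pyknosed cells) as mitotic or apoptotic. Staining of live cells at seeding used Hoechst33342, BioTracker Green Microtubule Cytoskeleton Dye, MitoTracker Red and Annexin V Alexa Fluor 680, with imaging on a CQ1 microscope at 37°C and 5% CO2 after compound addition. Tubulin, mitochondrial-mass and membrane-permeability phenotypes are per cents of healthy-nucleus cells.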
# [1] = 12 h, 1 µM, compound concentration 1 uM, replicate 1
# [2] = 12 h, 1 µM, compound concentration 1 uM, replicate 2
# [3] = 12 h, 10 µM, compound concentration 10 uM, replicate 1
# [4] = 12 h, 10 µM, compound concentration 10 uM, replicate 2
# [5] = 24 h, 1 µM, compound concentration 1 uM, replicate 1
# [6] = 24 h, 1 µM, compound concentration 1 uM, replicate 2
# [7] = 24 h, 10 µM, compound concentration 10 uM, replicate 1
# [8] = 24 h, 10 µM, compound concentration 10 uM, replicate 2
smiles,measurement,setting,value
O=C(Nc1cccnn1)N1CCC(=Cc2cccc(Oc3ccc(C(F)(F)F)cn3)c2)CC1,Population Apoptotic (%),[1],59%
same,Population Fragmented Nuclei (%),[1],24%
same,Population Healthy Nuclei (%),[1],56%
same,Population Hoechst High Intensity Objects (%),[1],10%
same,Population Membrane Permeable-Phenotype (%),[1],20%
same,Population Mitochondria Different-Phenotype (%),[1],10%
same,Population Normal (%),[1],89%
same,Population Pyknosed Nuclei (%),[1],18%
same,Population Tubulin-Different-Phenotype (%),[1],28%
same,Total Cell Count,[1],217
same,Population Apoptotic (%),[2],60%
same,Population Fragmented Nuclei (%),[2],71%
same,Population Healthy Nuclei (%),[2],17%
same,Population Hoechst High Intensity Objects (%),[2],44%
same,Population Membrane Permeable-Phenotype (%),[2],25%
same,Population Mitochondria Different-Phenotype (%),[2],0%
same,Population Mitotic Cells (%),[2],40%
same,Population Normal (%),[2],55%
same,Population Pyknosed Nuclei (%),[2],10%
same,Population Tubulin-Different-Phenotype (%),[2],25%
same,Total Cell Count,[2],83
same,Population Apoptotic (%),[3],73%
same,Population Fragmented Nuclei (%),[3],34%
same,Population Healthy Nuclei (%),[3],52%
same,Population Hoechst High Intensity Objects (%),[3],14%
same,Population Membrane Permeable-Phenotype (%),[3],6%
same,Population Mitochondria Different-Phenotype (%),[3],5%
same,Population Mitotic Cells (%),[3],26%
same,Population Normal (%),[3],85%
same,Population Pyknosed Nuclei (%),[3],13%
same,Population Tubulin-Different-Phenotype (%),[3],7%
same,Total Cell Count,[3],170
same,Population Apoptotic (%),[4],25%
same,Population Fragmented Nuclei (%),[4],50%
same,Population Healthy Nuclei (%),[4],37%
same,Population Hoechst High Intensity Objects (%),[4],24%
same,Population Membrane Permeable-Phenotype (%),[4],12%
same,Population Mitochondria Different-Phenotype (%),[4],12%
same,Population Mitotic Cells (%),[4],75%
same,Population Normal (%),[4],75%
same,Population Pyknosed Nuclei (%),[4],12%
same,Population Tubulin-Different-Phenotype (%),[4],4%
same,Total Cell Count,[4],85
same,Population Apoptotic (%),[5],72%
same,Population Fragmented Nuclei (%),[5],28%
same,Population Healthy Nuclei (%),[5],58%
same,Population Hoechst High Intensity Objects (%),[5],6%
same,Population Membrane Permeable-Phenotype (%),[5],9%
same,Population Mitochondria Different-Phenotype (%),[5],12%
same,Population Mitotic Cells (%),[5],27%
same,Population Normal (%),[5],93%
same,Population Pyknosed Nuclei (%),[5],13%
same,Population Tubulin-Different-Phenotype (%),[5],27%
same,Total Cell Count,[5],238
same,Population Apoptotic (%),[6],60%
same,Population Fragmented Nuclei (%),[6],60%
same,Population Healthy Nuclei (%),[6],28%
same,Population Hoechst High Intensity Objects (%),[6],42%
same,Population Membrane Permeable-Phenotype (%),[6],23%
same,Population Mitochondria Different-Phenotype (%),[6],23%
same,Population Mitotic Cells (%),[6],40%
same,Population Normal (%),[6],57%
same,Population Pyknosed Nuclei (%),[6],11%
same,Population Tubulin-Different-Phenotype (%),[6],38%
same,Total Cell Count,[6],78
same,Population Apoptotic (%),[7],65%
same,Population Fragmented Nuclei (%),[7],28%
same,Population Healthy Nuclei (%),[7],57%
same,Population Hoechst High Intensity Objects (%),[7],18%
same,Population Membrane Permeable-Phenotype (%),[7],1%
same,Population Mitochondria Different-Phenotype (%),[7],2%
same,Population Mitotic Cells (%),[7],35%
same,Population Normal (%),[7],81%
same,Population Pyknosed Nuclei (%),[7],13%
same,Population Tubulin-Different-Phenotype (%),[7],2%
same,Total Cell Count,[7],179
same,Population Apoptotic (%),[8],33%
same,Population Fragmented Nuclei (%),[8],51%
same,Population Healthy Nuclei (%),[8],38%
same,Population Hoechst High Intensity Objects (%),[8],23%
same,Population Membrane Permeable-Phenotype (%),[8],12%
same,Population Mitochondria Different-Phenotype (%),[8],8%
same,Population Mitotic Cells (%),[8],66%
same,Population Normal (%),[8],76%
same,Population Pyknosed Nuclei (%),[8],9%
same,Population Tubulin-Different-Phenotype (%),[8],20%
same,Total Cell Count,[8],81
